Laboratory results: publication PMC4674087 (ChemMedChem, 2015)
Converted amounts (≈) assume the structure as drawn. “And” between values parts separate entries of the source, which are not always exact repeats. Equal values may be shown once. Values belong to the compound of their own block, whether it stands above or below them.

Key:
[1] = test system: mitochondrial permeability transition pore (mtPTP); assay: Calcium retention capacity; assay type: biochemical, mouse; details: for CRC/CRC0: at 1.56 µM, average ±SEM, n≥3
[2] = HeLa cell viability assay; assay type: cell-based, human; details: human, HeLa cells, with verapamil (20 µM) or CsH (2 µg/mL)
How it was run: (§1)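 HeLa cells are grown in DMEM with 10% FBS at 37 °C and 5% CO2, seeded at 1×10^4 per well, and left to adhere for 6 h. They are then exposed for 24 h to a range of test compound concentrations or 1% DMSO vehicle, with 20 µM verapamil or 2 µg/mL CsH present. Relative viable cell number is read with the CellTiter 96 Aqueous One kit.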

[3] = test system: mitochondrial permeability transition pore (mtPTP); assay: Mitochondrial swelling assay; assay type: biochemical, mouse; details: for EC50: read-out: mitochondrial swelling EC50, isolated mouse liver mitochondria
HeLa cells [4] = assay: Oxygen consumption of HeLa cells; assay type: cell-based, human; details: CsH present
How it was run: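 HeLa monolayers are seeded at 3×10^4 per well in DMEM and cultured for 24 h. Medium is replaced by serum- and antibiotic-free unbuffered DMEM (pH 7.4) containing 2 µg/mL CsH or 20 µM verapamil. Oxygen consumption is measured on a Seahorse XF24 with sequential additions, and protein per well is quantified by BCA afterwards. Results are mean ± SD of a representative experiment, repeated four times.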

Plasma stability, mouse = assay type: in vitro ADME
[5] = test system: mitochondrial permeability transition pore (mtPTP); assay: Chemical activation of mtPTP; assay type: biochemical, mouse; details: 1.56 µM; 10 µM Ca2+ plus PhAsO, diamide, Cu(OP)2 or NEM
Plasma stability, human = assay type: in vitro ADME
HeLa cells [6] = assay: HeLa cell viability assay; assay type: cell-based, human; details: 24 h, CsH or verapamil present
How it was run: as §1

adenosine A3 = target: T1, adenosine A3 (Homo sapiens, UniProt P0DMS8); assay: Eurofins LeadProfilingScreen panel; assay type: binding; details: read-out: inhibition of adenosine A3
T1 sequence (P0DMS8 1-318): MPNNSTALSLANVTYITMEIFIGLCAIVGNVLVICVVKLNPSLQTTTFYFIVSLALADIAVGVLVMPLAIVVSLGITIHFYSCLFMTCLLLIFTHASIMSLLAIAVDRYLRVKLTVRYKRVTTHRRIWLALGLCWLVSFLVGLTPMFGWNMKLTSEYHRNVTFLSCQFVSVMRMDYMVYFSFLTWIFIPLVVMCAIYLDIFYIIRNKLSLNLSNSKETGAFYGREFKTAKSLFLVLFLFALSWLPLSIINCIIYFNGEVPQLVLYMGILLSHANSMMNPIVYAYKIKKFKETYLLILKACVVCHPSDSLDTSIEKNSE

[7] = Plasma protein binding, mouse; assay type: in vitro ADME
[8] = target: human norepinephrine transporter (NET) (Homo sapiens, UniProt P23975); assay: Eurofins LeadProfilingScreen panel; assay type: binding; details: read-out: inhibition of human norepinephrine transporter (NET)
Sequence of human norepinephrine transporter (NET) (P23975 whole entry): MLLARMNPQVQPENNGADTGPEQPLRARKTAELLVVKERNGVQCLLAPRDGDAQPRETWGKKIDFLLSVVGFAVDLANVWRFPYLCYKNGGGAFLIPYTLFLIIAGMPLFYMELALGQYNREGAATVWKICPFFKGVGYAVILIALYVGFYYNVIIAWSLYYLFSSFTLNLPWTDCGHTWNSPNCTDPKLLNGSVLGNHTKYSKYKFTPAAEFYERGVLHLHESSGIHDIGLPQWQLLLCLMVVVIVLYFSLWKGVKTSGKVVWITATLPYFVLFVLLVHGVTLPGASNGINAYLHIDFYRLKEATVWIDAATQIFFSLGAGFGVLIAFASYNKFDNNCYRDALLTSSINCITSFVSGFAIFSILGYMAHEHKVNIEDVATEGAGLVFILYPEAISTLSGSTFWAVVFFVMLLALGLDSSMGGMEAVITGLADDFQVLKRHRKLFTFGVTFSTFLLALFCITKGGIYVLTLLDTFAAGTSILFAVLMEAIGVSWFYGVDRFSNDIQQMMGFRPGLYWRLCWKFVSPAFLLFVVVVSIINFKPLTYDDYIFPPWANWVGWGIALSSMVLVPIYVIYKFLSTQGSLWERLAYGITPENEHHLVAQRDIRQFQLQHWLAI

[9] = test system: exon 9 col6a1 morphant zebrafish; assay: Zebrafish ColVI myopathy model, motor activity; assay type: in vivo; details: 5 and 10 µM in fish water, added at 21 hpf
[10] = test system: exon 9 col6a1 morphant zebrafish; assay: Zebrafish ColVI myopathy model, muscle birefringence; assay type: in vivo; details: 48 hpf; 5 and 10 µM in fish water, added at 21 hpf; ANOVA p < 0.05
human mtPTP = assay: CRC of HeLa cells; assay type: cell-based
[11] = Microsomal stability, mouse liver microsomes; assay type: in vitro ADME
[12] = test system: isolated mouse liver mitochondria; assay: Oxygen consumption of isolated mouse liver mitochondria; assay type: biochemical
[13] = Microsomal stability, human liver microsomes; assay type: in vitro ADME
Aqueous solubility = assay type: physicochemical; details: PBS
[14] = Plasma protein binding, human; assay type: in vitro ADME
[15] = test system: other 66 targets in the panel (GPCRs, ion channels, transporters); assay: Eurofins LeadProfilingScreen panel, remaining targets; assay type: binding; details: 10 µM
[16] = isolated mouse liver mitochondria

SMILES: COc1cc(NC(=O)c2cc(-c3cccc(O)c3)on2)cc(OC)c1OC [Compound 1, 5-(3-hydroxyphenyl)-N-(3,4,5-trimethoxyphenyl)isoxazole-3-carboxamide]
CRC/CRC0 [1, 16]: 1.18 −0.06

SMILES: COc1ccc(-c2cc(C(=O)Nc3cc(Cl)cnc3C)no2)cc1O [Compound 54, N-(5-Chloro-2-methylpyridin-3-yl)-5-(3-hydroxy-4-methoxyphenyl)isoxazole-3-carboxamide]
CC50 at 24 h [2]: > 50 µM
CRC/CRC0 [1, 16]: 10.10±1.14 and 10.1 −1.1
EC50 [3]: 10 nM

SMILES: Cc1ccc(Cl)cc1NC(=O)c1cc(-c2ccc(F)c(O)c2)on1 [Compound 63, N-(5-Chloro-2-methylphenyl)-5-(4-fluoro-3-hydroxyphenyl)isoxazole-3-carboxamide]
CRC/CRC0 [1, 16]: 15.21±1.26 and 15.2 −1.3

Second part, led by results:

FCCP-stimulated and oligomycin-insensitive respiration (HeLa cells [4]): No statistically significant differences
half-life (Plasma stability, mouse): < 30 min
half-life (Plasma stability, human): > 120 min
inhibition at 10 µM (adenosine A3): 51%
fraction unbound [7]: < 0.01
recovery [7]: 0%
inhibition at 10 µM [8]: 79%
half-life [11]: < 15 min
microsomal CLint [11]: > 462 µL/min/mg
respiratory control ratios, FCCP-stimulated and oligomycin-insensitive respiration [12]: No statistically significant differences
half-life [13]: > 60 min
microsomal CLint [13]: < 116 µL/min/mg
Aqueous solubility (Aqueous solubility; pH 7.4): 16.1 µM
solubility (Aqueous solubility; pH 7.4, aqueous buffer, Aqueous solubility): 16 µM (≈ 5.55 µg/mL)
fraction unbound [14]: 0.11
recovery [14]: 76%
SMILES: Cc1c(Cl)cccc1NC(=O)c1cc(-c2ccc(F)c(O)c2)on1 [Compound 60, N-(3-Chloro-2-methylphenyl)-5-(4-fluoro-3-hydroxyphenyl)isoxazole-3-carboxamide]
mtPTP transition from closed to open after chemical activators [5]: prevented
concentration up to which not cytotoxic (HeLa cells [6]): 12.50 µM
CC50 at 24 h [2]: 39.5 ± 4.65 µM
Ca2+ load required for mtPTP opening ([1]; 1.56 µM compound, 20 µM Ca2+ pulses, solvent control 80): ~ 960 nmol (mg protein)^−1
CRC/CRC0 [1, 16]: 12.14±0.55 and 12.1 −0.6
compound-to-solvent CRC ratio reached on augmenting the concentration ([1]; concentration-response, Figure 4D trace a): 15
maximum CRC ratio relative to CsA-treated mitochondria [1, 16]: ~ 3 fold
effect on CRC in combination with 2 µM CsA ([1]; various concentrations of 60 plus 2 µM CsA): synergistic
mtPTP opening (swelling) induced by 50 µM Ca2+ load ([3]; 1.56 µM compound): abolished
motor function (spontaneous coiling events, touch-evoked response) [9]: dramatic improvement in motor function
muscle birefringence (structural muscle defects) [10]: significant recovery of muscle defects
CRC after treatment of intact HeLa cells, wash, then permeabilization (human mtPTP; 1.56 µM, 30 min): effective following treatment of intact human cells
CRC ratios of permeabilized HeLa cells (human mtPTP; increasing concentrations of 60): increased CRC ratios
inhibition of the other 66 targets in the panel [15]: ≤ 43%

EC50 [3]: 0.0076 nM
SMILES: COc1ccc(-c2cc(C(=O)Nc3cc(Cl)ccc3C)no2)cc1O [Compound 46, N-(5-Chloro-2-methylphenyl)-5-(3-hydroxy-4-methoxyphenyl)isoxazole-3-carboxamide]
CC50 at 24 h [2]: > 50 µM
CRC/CRC0 [1, 16]: 10.02±0.34
